ChEMBL document CHEMBL4622968, “Discovery of [1,2,4]triazolo[4,3-a]pyridines as potent Smoothened inhibitors targeting the Hedgehog pathway with improved antitumor activity in vivo” (Bioorg Med Chem, 2020)
Calls of active or inactive are those of the source. The rule behind the calls is not given here.

Assays:
MDA-MB-468 [1] = experiment: Induction of cell cycle arrest in human MDA-MB-468 cells assessed as cell accumulation at G2/M phase at 28 uM incubated for 48 hrs by propidium iodide staining-based flow cytometric analysis (reference value: 26.66 %); assay type: functional
Procedure, shortened: (§1)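 Cells were seeded at 1.2×10^5 per well and treated for 48 h (MDA-MB-468: 14, 28, 56 μM). Cells were fixed in 75% ethanol at −20 °C overnight, stained with PI and analysed by flow cytometry. Mean ± S.D. of three independent experiments versus DMSO.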

T47D = experiment: Antiproliferation activity against human T47D cells assessed as reduction in cell viability incubated for 72 hr by MTT assay; assay type: functional, cell-based
Procedure, shortened: (§2)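 MTT assay. Cells were plated overnight and exposed to a range of concentrations for 72 h. MTT was then added for 4 h and absorbance read at 570 nm. Inhibition% = [(control − compound)/(control − blank)] × 100. IC50 was fitted from the curves. Mean ± S.D. of 3–5 separate experiments. RPMI 1640 + 10% FBS; MCF10A in DMEM/F12 with 5% horse serum, EGF, hydrocortisone, insulin and cholera toxin.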

MDA-MB-468 [2] = experiment: Induction of apoptosis in human MDA-MB-468 cells assessed as late apoptotic cells at 56 uM incubated for 48 hrs by annexin-V-FITC staining based flow cytometric method (reference value: 0.99 %); assay type: functional
MDA-MB-231 = experiment: Induction of cell cycle arrest in human MDA-MB-231 cells assessed as cell accumulation at G0/G1 phase incubated for 48 hrs by propidium iodide staining-based flow cytometric analysis; assay type: functional
[3] = Acute toxicity in Kunming mouse assessed as lethality through intragastric administration observed for 14 days; conditions: in vivo, po
Procedure, shortened: (§3)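 Kunming mice, groups of 5 female and 5 male per dose, dosed once by gavage at graded doses; mortality recorded over 14 days as dead/treated and percent. LD50 derived by improved Karber's method: LD50 = lg^-1[xm − i(ΣP − 0.5)], xm log of maximal dose, i log ratio of neighbouring doses; 95% confidence intervals given.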

MDA-MB-468 [4] = experiment: Antitumour activity against human MDA-MB-468 cells xenografted in BALB/c mouse assessed as reduction in tumour volume at 80 mg/kg, ig measured every 2 days for 21 days relative to control; assay type: functional; parameters: scale not given: the % may be the effect or the level left
Procedure, shortened: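 Female BALB/c nude mice, 6–8 weeks old, were given subcutaneous flank injections of 1.0×10^7 MDA-MB-468 cells in 0.2 ml PBS. At 100 mm³ tumours they were randomized, five per group. Daily gavage in saline with 0.1% Tween 80 at 80 or 100 mg/kg, or vehicle alone. Tumour volume measured every 2 days and body weight daily. Tumours excised and weighed at day 21.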

MDA-MB-468 [5] = experiment: Induction of apoptosis in human MDA-MB-468 cells assessed as late apoptotic cells at 28 uM incubated for 48 hrs by annexin-V-FITC staining based flow cytometric method (reference value: 0.99 %); assay type: functional
[6] = Inhibition of hedgehog pathway in mouse NIH/3T3 cells harboring GRE-Luc assessed as inhibition of SAG-induced Hh signaling pathway by dual luciferase reporter gene assay; assay type: cell-based; conditions: NIH3T3
Procedure, shortened: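 NIH3T3 cells co-transfected with 8×3' Gli-BS-delta51-Luc II firefly reporter and pRL-TK Renilla plasmid; after 24 h treated with compounds plus SAG (pathway activator). Gli luciferase normalized to Renilla (dual-luciferase read-out); IC50 = concentration halving normalized signal; mean ± S.D. of 3–5 separate experiments.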

MDA-MB-468 [7] = experiment: Induction of apoptosis in human MDA-MB-468 cells assessed as increase in apoptosis incubated for 48 hrs by annexin-V-FITC/PI staining based flow cytometric method; assay type: functional, cell-based
MCF7 = experiment: Antiproliferation activity against human MCF7 cells assessed as reduction in cell viability incubated for 72 hrs by MTT assay; assay type: functional, cell-based; conditions: MCF7, 72 h; procedure, shortened: as §2
Protein smoothened [8] = target: T1, Protein smoothened (Homo sapiens, UniProt Q99835); experiment: Binding affinity to recombinant human Smo receptor assessed as association constant at equilibrium by SPR analysis
T1 sequence (Q99835 whole entry): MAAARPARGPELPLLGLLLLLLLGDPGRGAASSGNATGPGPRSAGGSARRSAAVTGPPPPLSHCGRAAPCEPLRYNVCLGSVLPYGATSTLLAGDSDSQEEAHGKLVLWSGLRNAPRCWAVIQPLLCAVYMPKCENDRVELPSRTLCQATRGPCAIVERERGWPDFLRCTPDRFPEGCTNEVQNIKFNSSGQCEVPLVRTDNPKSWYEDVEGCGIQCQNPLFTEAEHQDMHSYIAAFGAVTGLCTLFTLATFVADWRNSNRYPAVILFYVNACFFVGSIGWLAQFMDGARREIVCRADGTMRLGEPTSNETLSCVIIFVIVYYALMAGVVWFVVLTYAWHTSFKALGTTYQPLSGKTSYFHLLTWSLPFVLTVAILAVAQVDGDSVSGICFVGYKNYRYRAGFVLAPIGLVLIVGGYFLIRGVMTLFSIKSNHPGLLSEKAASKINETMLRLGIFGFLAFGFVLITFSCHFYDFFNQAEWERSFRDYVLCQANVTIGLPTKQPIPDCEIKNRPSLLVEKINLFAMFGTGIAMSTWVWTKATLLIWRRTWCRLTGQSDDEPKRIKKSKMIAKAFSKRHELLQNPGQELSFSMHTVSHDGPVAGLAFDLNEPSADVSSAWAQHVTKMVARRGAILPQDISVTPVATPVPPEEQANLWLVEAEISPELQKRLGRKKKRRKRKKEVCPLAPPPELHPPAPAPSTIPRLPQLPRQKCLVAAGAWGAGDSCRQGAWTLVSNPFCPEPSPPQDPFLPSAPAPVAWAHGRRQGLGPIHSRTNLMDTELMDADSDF

Protein smoothened [9] = target: T1, Protein smoothened; experiment: Binding affinity to recombinant human Smo receptor assessed as dissociation rate constant by SPR analysis
Procedure, shortened: (§4)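 Surface plasmon resonance with recombinant Smo protein, run in PBS at a flow rate of 2 μL/s and 4 °C. Analytes were injected at 2.5, 5 and 10 μM. The chip was regenerated with 0.5% SDS:glycine-HCl pH 2.0 (1:1). ka, kd, Rmax, KA and KD came from a global fit of the sensorgrams.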

MDA-MB-468 [10] = experiment: Induction of cell cycle arrest in human MDA-MB-468 cells assessed as cell accumulation at G2/M phase at 14 uM incubated for 48 hrs by propidium iodide staining-based flow cytometric analysis (reference value: 26.66 %); assay type: functional; procedure, shortened: as §1
Protein smoothened [11] = target: T1, Protein smoothened; experiment: Binding affinity to recombinant human Smo receptor assessed as maximum response at equilibrium by SPR analysis; procedure, shortened: as §4
MDA-MB-468 [12] = experiment: Induction of cell cycle arrest in human MDA-MB-468 cells assessed as cell accumulation at S phase at 28 uM incubated for 48 hrs by propidium iodide staining-based flow cytometric analysis (reference value: 34.20 %); assay type: functional; procedure, shortened: as §1
MDA-MB-468 [13] = experiment: Induction of cell cycle arrest in human MDA-MB-468 cells assessed as cell accumulation at G0/G1 phase at 28 uM incubated for 48 hrs by propidium iodide staining-based flow cytometric analysis (reference value: 38.94 %); assay type: functional; procedure, shortened: as §1
MDA-MB-468 [14] = experiment: Induction of apoptosis in human MDA-MB-468 cells assessed as increase in Bax protein expression level incubated for 1 hr by Western blot analysis; assay type: functional, cell-based
Protein smoothened [15] = target: T1, Protein smoothened; experiment: Binding affinity to recombinant human Smo receptor assessed as association rate constant by SPR analysis; procedure, shortened: as §4
MDA-MB-468 [16] = experiment: Antiproliferation activity against human MDA-MB-468 cells assessed as reduction in cell viability incubated for 72 hr by MTT assay; assay type: functional, cell-based; conditions: MDA-MB-468, 72 h; procedure, shortened: as §2
[17] = Acute toxicity in Kunming mouse assessed as mortality at 3965 mg/kg, ig observed for 14 days relative to control; assay type: organism-based; conditions: in vivo, po, read-out: Activity; procedure, shortened: as §3
AN3-CA = experiment: Antiproliferation activity against human AN3CA cells assessed as reduction in cell viability incubated for 72 hr by MTT assay; assay type: functional, cell-based; procedure, shortened: as §2
MDA-MB-468 [18] = experiment: Induction of cell cycle arrest in human MDA-MB-468 cells assessed as cell accumulation at G2/M phase at 56 uM incubated for 48 hrs by propidium iodide staining-based flow cytometric analysis (reference value: 26.66 %); assay type: functional; procedure, shortened: as §1
U-251 = experiment: Antiproliferation activity against human U251 cells assessed as reduction in cell viability incubated for 72 hrs by MTT assay; assay type: functional, cell-based; conditions: U-251, 72 h; procedure, shortened: as §2
MDA-MB-468 [19] = experiment: Induction of cell cycle arrest in human MDA-MB-468 cells assessed as cell accumulation at G0/G1 phase at 56 uM incubated for 48 hrs by propidium iodide staining-based flow cytometric analysis (reference value: 38.94 %); assay type: functional; procedure, shortened: as §1
Protein smoothened [20] = target: T1, Protein smoothened; experiment: Displacement of BODIPY-Cyclopamine from wild type Smo receptor (unknown origin) expressed in HEK293 cells incubated for 12 hrs by Hoechst 33342 based fluorescence microscopic method; assay type: cell-based
Procedure, shortened: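 HEK293 cells were transiently transfected in triplicate with a wild-type Smo plasmid, with expression confirmed by western blot. Cells were loaded with BODIPY-cyclopamine, then given unlabelled cyclopamine (25 μM) or test compound (1 or 25 μM) for 12 h at 37 °C. Nuclei were counterstained with Hoechst 33342. Green fluorescence was imaged by fluorescence microscopy.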

O=C(Nc1ccc(Cl)c(-c2nnc3c(Cl)cccn23)c1)c1ccc(Cl)nc1Cl
Activity (MDA-MB-468 [1]): 39.75% | IC50 (T47D): 42.3 µM | Activity (MDA-MB-468 [2]): 24.1% | Activity (MDA-MB-231): Dose-dependent effect | LD50 at 336 h [3]: 3880 mg/kg | Activity (MDA-MB-468 [4]): 64.97% | Activity (MDA-MB-468 [5]): 14.6% | IC50 [6]: 0.09 µM | Activity (MDA-MB-468 [7]): Dose-dependent effect | IC50 (MCF7): 61.5 µM | KA (Protein smoothened [8]): 9.71 ×10⁷ /M | Kdiss (Protein smoothened [9]): 0.00375 ×10⁻³ /s | Activity (MDA-MB-468 [10]): 86% | Rmax (Protein smoothened [11]): 90.5 RU | Activity (MDA-MB-468 [12]): 39% | Activity (MDA-MB-468 [13]): 29.86% | Activity (MDA-MB-468 [14]): Active | Ka (Protein smoothened [15]): 360 M⁻¹ s⁻¹ | IC50 (MDA-MB-468 [16]): 28.6 µM | mortality at 336 h [17]: 50% | IC50 (AN3-CA): 44.5 µM | Activity (MDA-MB-468 [18]): 42.57% | IC50 (U-251): 85.2 µM | Activity (MDA-MB-468 [19]): 29% | Activity (Protein smoothened [20]): Dose-dependent effect
